This passage reports Activity, MIC and Ratio results from ChEMBL document CHEMBL3286335, “Synthesis of 2,3,6-trideoxy sugar triazole hybrids as potential new broad spectrum antimicrobial agents” (Eur J Med Chem, 2014).

In brackets after ≈: the same amount, converted by molar mass. Some results are limits rather than exact numbers.

In series [1] the test system is L929. Nature of the series: Cytotoxicity against mouse L929 cells assessed as reduction in cell viability after 24 hrs by MTT assay. The format is cell-based. The note with it: l929, 24 h. The method, boiled down: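 L929 fibroblasts in DMEM with 10% FBS at 37 °C, 5% CO2. Seeded at 1×10^3 cells per well, switched to serum-free DMEM at 90% confluency. Compounds from 1 mg/mL DMSO stocks tested at nine twofold dilutions for 24 h. MTT readout: viability = (A570−A630) sample / (A570−A630) control × 100.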
On the technique in general: Tetrazolium dyes change colour on reduction, which living cells bring about.

In series [2] the test system is Sporothrix schenckii. Nature of the series: Antimicrobial activity against Sporothrix schenckii after 72 hrs by microbroth dilution method. Format: functional. The method, boiled down: (§1)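 Broth microdilution per NCCLS guidelines. Bacteria in Mueller-Hinton broth; fungi in MOPS-buffered RPMI 1640. Test compounds at 50-0.36 µg/mL, standard drugs over 32-0.0018 µg/mL. Inoculum 1-5 × 10^3 cells/mL, 35 °C in a moist chamber. A492 read at 24 h for bacteria, 48 h for C. albicans, 72 h for A. fumigatus, C. neoformans and S. schenckii, 96 h for T. mentagrophytes. MIC taken as 90% growth inhibition relative to growth control.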

For series [3], the system named is Aspergillus fumigatus. Nature of the series: Antimicrobial activity against Aspergillus fumigatus after 72 hrs by microbroth dilution method. Format: functional. In a few lines:
as §1
A general note: In broth dilution the organism is exposed to a series of concentrations in liquid medium.

The subject of series [4] is Staphylococcus aureus. Briefly: Antimicrobial activity against Staphylococcus aureus ATCC 25923 after 24 hrs by microbroth dilution method. Format: functional. The conditions noted are these: ATCC 25923, 24 h. In a few lines: as §1
Series [5] has as its system Trichophyton mentagrophytes. Nature of the series: Ratio of miconazole MIC to compound MIC for Trichophyton mentagrophytes after 96 hrs by microbroth dilution method. Format: functional.
In series [6] the test system is Klebsiella pneumoniae. Nature of the series: Antimicrobial activity against Klebsiella pneumoniae ATCC 27736 after 24 hrs by microbroth dilution method. The note with it: ATCC 27736, 24 h. Format: functional. In a few lines:
as §1

For series [7], the system named is Escherichia coli. Nature of the series: Antimicrobial activity against Escherichia coli ATCC 9637 after 24 hrs by microbroth dilution method. The note with it: ATCC 9637, 24 h. Format: functional. The method, boiled down: as §1
In series [8] the test system is Staphylococcus aureus. Nature of the series: Antimicrobial activity against methicillin-resistant Staphylococcus aureus after 24 hrs by microbroth dilution method. The format is functional. The method, boiled down: (§2)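 Microbroth dilution in Mueller Hinton broth, following NCCLS guidelines. Test compounds were run at 50-0.36 µg/mL against an initial inoculum of 1-5 × 10^3 cells/mL. Plates were incubated in a moist chamber at 35 °C, and absorbance at 492 nm was read after 24 h. MIC was taken as 90% growth inhibition relative to the growth control.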

Series [9] relates to Pseudomonas aeruginosa. Nature of the series: Antimicrobial activity against Pseudomonas aeruginosa ATCC BAA-427 after 24 hrs by microbroth dilution method. The format is functional. The note with it: ATCC BAA-427, 24 h. The method, boiled down: as §1
The test system of series [10] is L929. Nature of the series: Cytotoxicity against mouse L929 cells assessed as change in morphology at 50 ug/ml after 24 hrs using Giemsa staining by phase contrast microscopy. The conditions noted are these: l929, 24 h. Format: cell-based. The method, boiled down:
(§3)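 Mouse fibroblast L929 cells grown in DMEM with 10% FBS and antibiotic/antimycotic at 37 °C, 5% CO2. Medium switched to serum-free DMEM at 90% confluency, then compounds added (DMSO stocks) for 24 h. Cells fixed, stained with Giemsa for 30 min at 37 °C, washed with PBS, air dried and examined by phase-contrast microscopy.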

The test system of series [11] is Cryptococcus neoformans. Nature of the series: Antimicrobial activity against Cryptococcus neoformans after 72 hrs by microbroth dilution method. The format is functional. The method, boiled down: as §1
For series [12], the system named is Candida albicans. Nature of the series: Antimicrobial activity against Candida albicans after 48 hrs by microbroth dilution method. The format is functional. The method, boiled down:
as §1

Series [13] concerns Trichophyton mentagrophytes. Nature of the series: Antimicrobial activity against Trichophyton mentagrophytes after 96 hrs by microbroth dilution method. Format: functional. The method, boiled down:
as §1

The test system of series [14] is Trichophyton mentagrophytes. Nature of the series: Ratio of fluconazole MIC to compound MIC for Trichophyton mentagrophytes after 96 hrs by microbroth dilution method. Format: functional.
Series [15] has as its system Staphylococcus aureus. Nature of the series: Antimicrobial activity against vancomycin-resistant Staphylococcus aureus after 24 hrs by microbroth dilution method. The format is functional. In a few lines: as §2
Series [16] has as its system L929. Briefly: Cytotoxicity against mouse L929 cells assessed as change in morphology at MIC after 24 hrs using Giemsa staining by phase contrast microscopy. The note with it: l929, 24 h. Format: cell-based. In a few lines: as §3

As a reminder, the MIC is the smallest concentration in the dilution series that meets the test's criterion for growth inhibition. As for `CCCCO[C@@H]1C=CC(=O)[C@@H](Cn2cc(CCCCl)nn2)O1`, the Activity entry is listed as “Dose-dependent effect” in series [1], “Toxic” in series [10] and “Non-toxic” in series [16]. Moreover, the MIC in series [2] is 3.12 µg/mL (≈ 9.52 µM); in series [3] it was over 50 µg/mL; in series [4], 12.5 µg/mL (≈ 38.1 µM); in [6], over 50 µg/mL; in series [7], over 50 µg/mL; in [8], over 50 µg/mL. Besides, the MIC is over 50 µg/mL in series [9]; 50 µg/mL (≈ 153 µM) in series [11]; 25 µg/mL (≈ 76.3 µM) in series [12]; 0.39 µg/mL (≈ 1.19 µM) in series [13]; over 50 µg/mL in series [15]. The Ratio in series [5] is given as 2; in series [14] it was 40.
